Published values from different studies.
Each line is one published result; the experiments were not run side by side.
Target: Cannabinoid receptor 2 (CNR2, Homo sapiens, UniProt P34972)
Observed: ligand displacement
Method: radioligand

CC/C(=C(\c1ccc(O)cc1)c1ccc(OCCN(C)C)cc1)c1ccccc1  Ki (cell membranes): 900 nM
CCOC(=O)C(CC)(CCCSC)NC(=O)c1ccc(C2CC2)c(Cc2ccc(F)cc2)n1 (stereo not drawn)  Ki (cell membranes): 1.3 nM
CCCS(=O)(=O)Oc1ccc(-n2c(-c3ccc(Cl)cc3Cl)nc(C(=O)NN3CCCCC3)c2C)cc1  Ki (cell membranes): 35 nM
CCOC(=O)[C@](CC)(CCC[S+]([O-])CCOCCOCCNC(=O)OC(C)(C)C)NC(=O)c1ccc(C2CC2)c(Cc2ccc(F)cc2)n1 (stereo partly drawn)  Ki (cell membranes): 29 nM
CCCCCc1cc(O)c2c(c1)OC(C)(C)[C@@H]1CC=C(C)[C@H](O)[C@@H]21  Ki (cell membranes): 30 nM
Cc1nc([C@@](C)(CC2CC2)NC(=O)c2cc(OCC(F)(F)F)c(C3CC3)cn2)no1  Ki (cell membranes): 76 nM
CCCCCc1cc(O)c(C/C=C(\C)CCC=C(C)C)c(O)c1C(=O)O  Ki (cell membranes): > 10000 nM
CCCCCn1cc(C(=O)C2C(C)(C)C2(C)C)c2ccccc21  Ki (cell membranes): 4.51 nM
CCCCC/C=C\C/C=C\C/C=C\C/C=C\CCCC(=O)NCCCl  Ki (cell membranes): 5200 nM
CCCc1cc(O)c2c(c1)OC(C)(C)c1ccc(C)cc1-2  Ki (cell membranes): 4780 nM
CCOC(=O)[C@H](CSC)NC(=O)c1ccc(C2CC2)c(Cc2ccc(F)cc2)n1  Ki (cell membranes): 3.2 nM
CCCCCc1cc(O)c2c(c1)OC(C)(C)[C@@H]1CC[C@](C)(O)[C@@H](O)[C@@H]21  Ki (cell membranes): 2140 nM
CCOC(=O)C(CC)(CCCSCCOCCOCCOCCOCCNC(=O)OC(C)(C)C)NC(=O)c1ccc(C2CC2)c(Cc2ccc(F)cc2)n1 (stereo not drawn)  Ki (cell membranes): 140 nM
CCCCCc1cc(O)c2c(c1)OC(C)(C)c1ccc(C)cc1-2  Ki (cell membranes): 73 nM
CCCCCn1c2ccccc2c2cc(C(=O)N3CCN(CC(=O)NC(C)(C)C)CC3)ccc21  Ki: 2000 nM
